Measured values: ChEMBL document CHEMBL3785056, “New imidazoquinoxaline derivatives: Synthesis, biological evaluation on melanoma, effect on tubulin polymerization and structure-activity relationships” (Bioorg Med Chem, 2016)
Calls of active or inactive are those of the source. The calls are words filed in the database; no cut-off is given here.

Legend:
A-375 [1] = experiment: Antiproliferative activity against human A375 cells assessed as cell growth inhibition after 96 hrs by MTT assay; type: functional, cell-based; settings: A-375, 96 h
Method in brief: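 A375 cells in RPMI-1640 with 10% heat-inactivated FBS, 37 °C, 5% CO2, seeded 5000 cells/well and attached overnight. Exposed 96 h to […] in 1% DMSO/medium. MTT read at 570 nm after isopropanol/HCl solubilization. Survival given as % of vehicle control. IC50 taken from sigmoidal dose-response curves, at least three experiments in triplicate.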

Tubulin (Sus scrofa) = Tubulin (Sus scrofa) (UniProt P02554+P02550); experiment: Inhibition of pig brain tubulin polymerization at 5 uM by spectrophotometric analysis
Chain of Tubulin (Sus scrofa) (P02550 whole entry, looked up): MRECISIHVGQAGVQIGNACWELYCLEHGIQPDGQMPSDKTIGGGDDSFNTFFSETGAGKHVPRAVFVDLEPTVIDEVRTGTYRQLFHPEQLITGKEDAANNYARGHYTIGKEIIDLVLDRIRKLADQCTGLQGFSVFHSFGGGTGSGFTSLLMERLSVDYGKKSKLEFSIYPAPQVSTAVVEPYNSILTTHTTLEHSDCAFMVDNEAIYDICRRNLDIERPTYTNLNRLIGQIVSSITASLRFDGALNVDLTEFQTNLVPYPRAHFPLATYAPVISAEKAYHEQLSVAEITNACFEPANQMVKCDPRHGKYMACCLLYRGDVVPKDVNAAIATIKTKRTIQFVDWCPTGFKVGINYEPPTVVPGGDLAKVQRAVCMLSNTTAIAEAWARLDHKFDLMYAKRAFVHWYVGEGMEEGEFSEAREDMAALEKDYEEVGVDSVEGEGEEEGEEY
Chain of Tubulin (Sus scrofa) (P02554 whole entry, looked up): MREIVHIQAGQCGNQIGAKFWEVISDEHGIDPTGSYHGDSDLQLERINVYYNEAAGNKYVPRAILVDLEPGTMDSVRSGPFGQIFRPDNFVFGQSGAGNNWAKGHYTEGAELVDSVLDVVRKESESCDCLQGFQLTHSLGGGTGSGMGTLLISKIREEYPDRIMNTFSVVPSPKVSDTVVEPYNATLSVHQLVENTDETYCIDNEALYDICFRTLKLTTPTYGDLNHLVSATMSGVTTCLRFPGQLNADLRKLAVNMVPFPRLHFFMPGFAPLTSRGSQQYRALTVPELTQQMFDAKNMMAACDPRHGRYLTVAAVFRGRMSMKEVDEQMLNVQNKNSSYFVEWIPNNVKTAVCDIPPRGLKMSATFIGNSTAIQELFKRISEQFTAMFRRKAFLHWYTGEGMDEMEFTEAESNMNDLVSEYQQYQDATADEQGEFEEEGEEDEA
Method in brief: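 Compound 5 µM final, DMSO as negative control. Polymerization at 37 °C followed by turbidity at 350 nm, with ice added after 45 min to check depolymerization. Given as % inhibition from three independent experiments.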

A-375 [2] = experiment: Cell cycle arrest in human A375 cells assessed as effect on number of cells at G0/G1 phase after 24 hrs by propidium iodide staining based flow cytometric analysis; type: functional
Method in brief: (§1)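 A375 cells treated 24 h, washed in PBS and pelleted at 400g, 4 °C. Pellet lysed in ice-cold hypotonic solution (PI 25 µg/ml, 0.1% trisodium citrate, RNase A, 0.1% Triton X-100) and held overnight on ice. DNA content read by flow cytometry, giving G0/G1, S and G2/M percentages.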

A-375 [3] = experiment: Cell cycle arrest in human A375 cells assessed as effect on number of cells at S phase after 24 hrs by propidium iodide staining based flow cytometric analysis; type: functional; method in brief: as §1
A-375 [4] = experiment: Cell cycle arrest in human A375 cells assessed as accumulation of cells at G2/M phase after 24 hrs by propidium iodide staining based flow cytometric analysis; type: functional; method in brief: as §1

## COc1cc2c(c(OC)c1OC)-c1ccc(OC)c(=O)cc1[C@@H](NC(C)=O)CC2 [COLCHICINE]
A-375 [1]
  IC50: 10 nM

## CNc1nc2ccccc2n2c(-c3cccc(OC)c3)cnc12
Tubulin (Sus scrofa)
  inhibition: 84%
A-375 [2]
  Activity: Dose-dependent effect
A-375 [3]
  Activity: Dose-dependent effect
A-375 [4]
  Activity: Dose-dependent effect

## CNc1nc2ccccc2n2c(-c3cc(OC)c(OC)c(OC)c3)cnc12
A-375 [1]
  IC50: 1800 nM
Tubulin (Sus scrofa)
  inhibition: inactive

## CNc1nc2ccccc2n2c(-c3ccc(OC)c(OC)c3OC)cnc12
A-375 [1]
  IC50: 1500 nM
Tubulin (Sus scrofa)
  inhibition: inactive

## CNc1nc2ccccc2n2c(-c3ccc(OC)c(OC)c3)cnc12
A-375 [1]
  IC50: 300 nM
Tubulin (Sus scrofa)
  inhibition: 63%

## CNc1nc2ccccc2n2c(-c3cc(OC)ccc3OC)cnc12
A-375 [1]
  IC50: 1200 nM
Tubulin (Sus scrofa)
  inhibition: 3%

## CNc1nc2ccccc2n2c(-c3cccc(OC)c3OC)cnc12
A-375 [1]
  IC50: 5900 nM
Tubulin (Sus scrofa)
  inhibition: inactive

## COc1cccc(-c2cnc3c(N)nc4ccccc4n23)c1
A-375 [1]
  IC50: 200 nM
Tubulin (Sus scrofa)
  inhibition: 41%

## CNc1nc2ccccc2n2c(-c3cccc(OC)c3O)cnc12
A-375 [1]
  IC50: 77 nM
Tubulin (Sus scrofa)
  inhibition: 90%

## CNc1nc2ccccc2n2c(-c3cccc(O)c3)cnc12
A-375 [1]
  IC50: 1250 nM
Tubulin (Sus scrofa)
  inhibition: inactive

## CNc1nc2ccccc2n2c(-c3ccccc3OC)cnc12
Tubulin (Sus scrofa)
  inhibition: inactive

## CNc1nc2ccccc2n2c(-c3ccc(OC)cc3)cnc12
Tubulin (Sus scrofa)
  inhibition: 99%
A-375 [2]
  Activity: Dose-dependent effect
A-375 [3]
  Activity: Dose-dependent effect
A-375 [4]
  Activity: Dose-dependent effect

## Nc1nc2ccccc2n2c(-c3cccc(O)c3)cnc12
A-375 [1]
  IC50: 2400 nM
Tubulin (Sus scrofa)
  inhibition: 11.3%

## CNc1nc2ccccc2n2c(-c3cc(OC)cc(OC)c3)cnc12
A-375 [1]
  IC50: 220 nM
Tubulin (Sus scrofa)
  inhibition: 98.5%
A-375 [2]
  Activity: Dose-dependent effect
A-375 [3]
  Activity: Dose-dependent effect
A-375 [4]
  Activity: Dose-dependent effect

## CNc1nc2ccccc2n2c(-c3c(OC)cc(OC)cc3OC)cnc12
A-375 [1]
  IC50: 2300 nM
Tubulin (Sus scrofa)
  inhibition: inactive
